From paper PMC7932028 (European journal of medicinal chemistry, 2020)
Converted amounts (≈) assume the structure as drawn.

Test system: S. aureus strain 29213
Experiment: Whole cell growth inhibition
Assay type: cell-based
Details: Staphylococcus aureus, 29213, 18 h, read-out: MIC (whole cell growth inhibition)
How it was run: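 Racemic test compounds were assayed against CLSI-standardized S. aureus cultures. Growth was scored by turbidity at 600 nm and by visual inspection. The MIC was taken as the lowest concentration with no growth after 18 h incubation. There were n = 2 independent assays, each with duplicate technical replicates, and values are given with SEM.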

| SMILES | MIC [µg/mL] |
| --- | --- |
| CCCC1c2ccccc2C=NN1C(=O)/C=C/c1cc(Cc2cnc(N)nc2N)cc(OC)c1OC (stereo not drawn) [11a] | 0.0625 to 0.25 (≈ 0.128 to 0.514 µM) |
| CCCC1c2cc(C)c(C)cc2C=NN1C(=O)/C=C/c1cc(Cc2cnc(N)nc2N)cc(OC)c1OC (racemic) [13b, (±)-(E)-3-(5-((2,4-Diaminopyrimidin-5-yl)methyl)-2,3-dimethoxyphenyl)-1-(6,7-dimethyl-1-propylphthalazin-2(1H)-yl) prop-2-en-1-one] | 0.5 to 1 (≈ 0.972 to 1.94 µM) |
| COc1cc(Cc2cnc(N)nc2N)cc(/C=C/C(=O)N2N=Cc3ccccc3C2c2ccc(C)cc2)c1OC (stereo not drawn) [11j] | 0.046 to 0.187 (≈ 0.086 to 0.35 µM) |
